# An excerpt weighted towards active compounds, which were near 1.7% of everything screened.
# Runt-SMMHC FRET: blocks binding of human RUNX1 Runt domain to CBFb-SMMHC; Cerulean-Runt/Venus-CBFb-SMMHC FRET ratio 530/480, 1 h; inhibition, % at 20 µM; hit rate 0.74% among 220,000; AID 1434;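 active means mean inhibition across duplicate retests at 20 µM reaching about 50%, limit read from the data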;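 further: 0% = DMSO wells and 100% = wells with excess untagged CBFb-SMMHC; inhibitors lower the FRET ratio by blocking Runt binding to CBFb-SMMHC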
# Rce1 inhib: inhibitors of yeast Ras-converting enzyme | Q03530 | yeast membranes, quenched prenylated peptide cleavage fluorescence | calls only | hit rate 0.27% among 290,000 | AID 2563;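 active means fall in fluorescence gain of 50% or more versus controls, with final raw signal at or below 3038400; inconclusive means same 50% fall but final raw signal above 3038400; inactive means fall in fluorescence gain under 50%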;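 further: plate controls were neutral control wells for no effect and wells lacking membranes for full effect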
# Target sequence (Q03530 whole entry, looked up): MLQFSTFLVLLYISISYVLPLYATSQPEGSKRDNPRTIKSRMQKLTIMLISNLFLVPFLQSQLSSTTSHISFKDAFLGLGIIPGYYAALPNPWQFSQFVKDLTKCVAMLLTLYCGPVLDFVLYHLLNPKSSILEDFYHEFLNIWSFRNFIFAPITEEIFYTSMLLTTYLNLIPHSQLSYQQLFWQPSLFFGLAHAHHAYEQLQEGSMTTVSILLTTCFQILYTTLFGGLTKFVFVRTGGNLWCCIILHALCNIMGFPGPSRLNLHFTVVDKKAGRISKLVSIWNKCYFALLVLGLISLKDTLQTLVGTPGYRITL
# Vif inh: HIV Vif inhibition; hit rate 0.35% among 340,000; inhibition, % at 7.49 µM; AID 602346; HEK293T cells, Vif self-association by quenched fluorescence, imaging, 24 h; in the data active means inhibition above about 50%, passing the limit was not always enough; inconclusive means no clear call, values can overlap the other calls; inactive means below about 31%
# RanGTP-Impb inh: inhibitors of RanGTP-importin-beta interaction, primary screen, biochemical, FRET, CFP-Ran, YFP-importin-beta, homogeneous; hit rate 1.1% among 300,000; cell-free CFP-Ran/YFP-importin-beta FRET ratio; inhibition, % (no concentration beside the values);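 active means more than half of the replicate wells show a fall in the fluorescence ratio signal beyond about 16%, limit read from the data, passing the limit was not always enough; inconclusive means exactly half of the replicate wells pass the set limit; inactive means fewer than half of replicates pass the limit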;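 further: 0% = DMSO wells and 100% = Ran loaded with GDP instead of GTP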
# Runt-CBFb FRET: blocks binding of human RUNX1 Runt domain to CBFb; Cerulean-Runt/Venus-CBFb FRET ratio 530/480, 1 h; inhibition, % at 20 µM; hit rate 0.46% among 220,000; AID 1496;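 active means inhibition over about 50% at 20 µM in the single-dose screen, limit read from the data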;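 further: 0% = DMSO wells and 100% = excess unlabeled CBFb competitor control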
#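 System: Cerulean-labeled Runt domain protein | Quantity: 100 nM of each labeled protein | Schedule: 1 h compound exposure, room temperature | Detection: Fluorescence energy transfer, 422 nm excitation, 530/480 nm emission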
# Starred values were filed as active, the others as inactive; i = inactive; ? = inconclusive; . = not tested or not shown; + = active, no number.
SMILES,Runt-SMMHC FRET,Rce1 inhib,Vif inh,RanGTP-Impb inh,Runt-CBFb FRET
CC1CCN(c2nc3ccccc3nc2C(C#N)C(=O)NC2CCCCC2)CC1 (stereo unspecified),14,i,.,50*,28
Cc1cc(=O)oc2c3c(cc(OCC(=O)N4CCC(C(=O)O)CC4)c12)OC(C)(C)CC3,.,+,6,-2,.
O=C(NC(=S)N1CCCCC1c1cccnc1)c1ccc(Br)cc1 (stereo unspecified),.,i,-6,33*,.
CSc1nc(N)c2c(n1)OC(N)=C(C#N)C2c1cccnc1 (stereo unspecified),2,i,.,105*,2
CC1=C(C(=O)OCC(C)C)C(c2cc3c(cc2Br)OCO3)NC(=O)N1C (stereo unspecified),0,i,.,2,-3
Cc1ccc(C)n1-c1nccc(-c2cccs2)n1,-14,i,-1,-7,12
O=C(Cc1cn2ccsc2n1)NCc1ccccc1,2,i,-1,0,-2
O=C(NNC(=O)c1cc2ccccc2oc1=O)c1ccccc1,.,i,79*,2,.
C/C(=N\Nc1cc(C)nc(-c2ccccc2O)n1)c1ccccc1O,0,i,-2,28*,1
CCc1cc(C(=O)N2CCN(C(=O)c3ccco3)CC2)sc1C,.,i,-2,1,.
CCOC(=O)C1=CN(Cc2cccc(-c3ccc(Cl)nc3)c2)S(=O)(=O)N(C)C1C (stereo unspecified),.,.,-3,.,.
Cc1ccccc1S(=O)(=O)N1CCN(c2ccc3c(c2)C2CC3CCN2C(=O)OCc2ccccc2)CC1 (stereo unspecified),.,.,11,.,.
Cc1ccc(Nc2cc(C)nn2-c2nc(C)cc(=O)[nH]2)cc1,-4,i,-3,3,.
CCN(C(=O)COC(=O)c1cc(-c2cccs2)nc2ccccc12)C1CCS(=O)(=O)C1 (stereo unspecified),6,+,7,4,-3
COc1ccc(-c2cc(C(=O)N3CCN(c4ccccc4)CC3)c3ccccc3n2)cc1,-1,+,17,1,0
Cc1cccc(N2CCN(C(=O)NCc3ccc(F)cc3)CC2)c1C,.,i,0,3,.
Cc1ccccc1-n1ncc2c1CC(C)(C)CC2NC(=O)C1=CC(=O)CC(C)(C)O1 (stereo unspecified),.,i,1,0,.
CCCN1CC=C2C(C#N)=C(N)C(C#N)(C#N)C(c3cccc(OC)c3OC)C2C1 (stereo unspecified),78*,i,i,104*,94*
Cc1ccc(C2C3CN(C(C)C)CC=C3C(C#N)=C(N)C2(C#N)C#N)cc1 (stereo unspecified),63*,i,.,63*,81*
N=c1c(C(=O)NCc2ccco2)cc2c(=O)n3ccccc3nc2n1C1CCCC1,.,i,-8,135*,.
CC(=O)c1ccc(S(=O)(=O)NC2CC(=O)N(c3ccc(C)c(C)c3)C2)cc1 (stereo unspecified),.,i,-9,-2,.
CC(=O)c1ccc(-c2ccc(C(=O)N3CCC(C(N)=O)CC3)o2)cc1,.,+,2,.,.
CC(C)n1c(=N)c(C(=O)NCCc2ccccc2)cc2c(=O)n3ccccc3nc21,-21,i,22,174*,11
CCC(=O)c1ccc(OCC(=O)Nc2nn3cnnc3s2)cc1,-3,i,68*,6,-2
COC(=O)c1ccccc1NC(=S)N(Cc1ccc2c(c1)OCO2)Cc1cc2cc(OC)ccc2[nH]c1=O,-1,i,-4,-1,1
SMILES,Runt-SMMHC FRET,Rce1 inhib,Vif inh,RanGTP-Impb inh,Runt-CBFb FRET
COc1ccc(-c2sc3ccc(-c4ccc5c(c4)OCO5)cc3c2-c2ccc(OC)nc2)cc1,.,.,-2,.,.
COC(C[C@H](O)C[C@H](O)[C@@H](C)OCc1ccccc1)OC,.,+,-4,-1,.
Cc1ccc2nc3c(cc(C(=O)NCc4ccco4)c(=N)n3Cc3ccco3)c(=O)n2c1,.,i,9,89*,.
Cc1ccc(-c2cn3nc(-c4ccccc4)c(-c4ccccc4)nc3n2)cc1,81,i,i,90*,2
CCn1c(/C=C/N(C(C)=O)c2ccccc2)[n+](CC)c2ccc(Cl)cc21,-2,i,0,-4,-1
CCCn1c(O)c(N=NC(=O)CNC(=O)Cc2ccc(OC)cc2)c2ccccc21,.,+,14,3,.
CCOC(=O)c1ccccc1OCc1cc(/C=N/n2cnnc2)ccc1OC,-9,i,94*,-1,0
CCOC(=O)C1=C(C)NC(=O)NC1c1ccc(N(C)C)cc1 (stereo unspecified),3,i,11,0,1
O=C(NNC(=O)C1[C@H]2CCCC[C@@H]12)c1ccc(=O)oc1 (stereo partly specified),82*,i,1,0,28
Cc1cccc(Nc2ccccc2C(=O)OCC(=O)N(C)C2CCS(=O)(=O)C2)c1C (stereo unspecified),-8,+,-4,5,0
O=C(O)C(=O)/C(=C\c1ccc(Cl)cc1)c1ccc2ccccc2n1,96*,i,1,-5,39
CC(C)OC(=O)N(C)C[C@H]1OCc2cn(nn2)CCCC(=O)N([C@H](C)CO)C[C@@H]1C,.,.,-8,.,.
CN(CCCC(=O)O)c1ccc(N=Nc2ccc([N+](=O)[O-])cc2)cc1,.,i,-19,2,.
COc1cccc(-c2ccc(SCC(=O)NC3CCCCC3)nn2)c1,.,i,-3,?,.
CCC(=O)Oc1ccc2c(C)c(Cl)c(=O)oc2c1,127*,i,17,25*,83*
O=C(CNC(=O)c1cccc(F)c1)N/N=C/c1cccs1,.,i,7,2,.
COC(=O)C1=CN(C(C)C)C=C(C(=O)OC)C1c1cc2c(cc1Br)OCO2,118*,i,25,30*,12
Cc1ccc(C(=O)N/C(=C\c2ccc(Br)cc2)c2nc(=S)[nH][nH]2)cc1,7,i,2,28*,1
COc1ccc(C=Nc2cccnc2N)cc1,.,i,-14,25*,.
Cc1ccccc1-n1c(=O)cc(N2CCCCCC2)[nH]c1=O,0,i,.,145*,.
Cc1c(O)ccc2c(CC(=O)N[C@@H](Cc3ccc(O)cc3)C(=O)O)cc(=O)oc12,.,i,-12,52*,.
CCc1c(C)c2cc(Cl)c(O)c(CN(C)C)c2oc1=O,92*,?,.,39*,92*
C[C@@H](NCCc1ccc(O)cc1)[C@@H](O)c1ccc(O)cc1,.,i,4,-3,.
O=C(CCc1ccncc1)NC1CCCc2c1cnn2-c1cc(F)cc(F)c1 (stereo unspecified),.,i,10,4,.
CCCCCCCCNC(C)C(O)c1ccc(SC(C)C)cc1 (stereo unspecified),4,+,-2,1,-3
COc1ccc2nc3ccccc3nc2c1,86*,i,-1,38*,1

# Compound activity as filed in PubChem.
